# A selection: hits, their analogues and other compounds. The true share with any hit is near 2%.
# MBD2 inh = blocks human MBD2 binding to methylated DNA. Q9UBB5. TR-FRET, MBD2 binding to methylated oligonucleotide. inhibition, % at 4.4 µM. 370,000 compounds, 0.31% hits. AID 686964; in the data active means inhibition above about 13%
# Target sequence (Q9UBB5 whole entry, looked up): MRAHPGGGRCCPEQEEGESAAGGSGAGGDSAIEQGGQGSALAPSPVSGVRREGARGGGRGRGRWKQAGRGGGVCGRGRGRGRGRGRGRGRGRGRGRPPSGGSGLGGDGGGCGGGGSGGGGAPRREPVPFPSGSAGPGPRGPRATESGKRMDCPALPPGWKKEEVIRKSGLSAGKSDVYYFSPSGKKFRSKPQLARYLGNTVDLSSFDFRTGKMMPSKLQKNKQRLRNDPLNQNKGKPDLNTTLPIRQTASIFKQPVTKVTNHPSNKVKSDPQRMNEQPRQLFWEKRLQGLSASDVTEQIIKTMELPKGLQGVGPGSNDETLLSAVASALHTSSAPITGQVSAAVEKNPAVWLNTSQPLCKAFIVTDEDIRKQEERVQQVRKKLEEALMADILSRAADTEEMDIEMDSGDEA
# LEDGF integ inh = blocks HIV-1 LEDGF/p75-dependent DNA integration. TR-FRET IN-LEDGF/p75 DNA integration, Eu/Cy5. AID 743269. inhibition, % at 3.7 µM. 370,000 compounds, 0.64% hits;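 active means inhibition above the screen-wide mean plus 3 SD, cut at about 13% in these data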;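 further: signal is the Cy5 over europium emission ratio at 671 and 618 nm; 0% = plate median of compound wells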
# TCR-CD3 inh = inhibitors of human TCR-CD3 interaction; TAMRA-labeled TCR probe fluorescence, biochemical; inhibition, % at 9.4 µM; 360,000 compounds, 0.37% hits; AID 651800; in the data active means inhibition above about 19%;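 further: recombinant mutant TCR 2C K166C tagged with TAMRA read by polarization; 0% = receptor in buffer alone and 100% = receptor with positive control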
# ASAP1 GAP inh = blocks human ASAP1-stimulated Arf1 GTP hydrolysis. inhibition, % at 16.5 µM. Q9ULH1. GDP FP detection. 360,000 compounds, 0.19% hits; in the data active means inhibition above about 25%;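 further: 0% = vehicle with enzyme and substrate and 100% = no enzyme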
# UHRF1 binding = UHRF1 methyl-DNA binding inhibition; Q96T88; UHRF1 binding to methylated oligo, TR-FRET; inhibition, % at 4.4 µM; 370,000 compounds, 0.75% hits; in the data active means inhibition above about 21%;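 further: UHRF1 SRA domain binding a hemimethylated CpG hairpin DNA probe; 0% = median of test compound wells and 100% = reference inhibitor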
# ARFGAP1 inhibitor = inhibitors of rat ARFGAP1. Q62848. Arfgap1-stimulated ARF1 GTP hydrolysis, GDP FP detection. inhibition, % at 16.5 µM. 360,000 compounds, 0.26% hits;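 active means inhibition above a per-plate limit, mean inhibition of low control wells plus 3 SD, cut at about 25% in these data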;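 further: 0% = DMSO wells with enzyme and 100% = wells lacking Arfgap1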
# Target sequence (Q62848 1-136 limits assumed): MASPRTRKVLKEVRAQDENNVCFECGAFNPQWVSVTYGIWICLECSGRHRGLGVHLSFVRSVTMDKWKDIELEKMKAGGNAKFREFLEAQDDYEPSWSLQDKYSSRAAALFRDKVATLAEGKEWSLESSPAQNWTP
#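 Repeats: one replicate per compound; assay system: rat Arfgap1 catalytic domain, aa 1-136; times: enzyme reaction 120 min at 25 °C after 20 min preincubation; detection: FP of antibody-bound GDP Alexa 633 tracer, ex 620/em 688 nm; benchmarks: high control wells lacking Arfgap1, low control full reaction with DMSO; reagent: human ARF1(Δ1-17)-GTP substrate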
# * hit, by the source's call; / = no result shown.
SMILES,MBD2 inh,LEDGF integ inh,TCR-CD3 inh,ASAP1 GAP inh,UHRF1 binding,ARFGAP1 inhibitor
CC(=O)N1CCOc2cc(S(=O)(=O)NC(C)c3ccccc3)c(Cl)cc21 (configuration not stated),-8.0,1.4,-3.4,-8.2,29.5*,4.9
COc1ccc(CN2C[C@]3(C=C4CCCCC4n4c(=O)n(-c5ccccc5)c(=O)n43)N=C2NC(=O)c2ccccc2)c(OC)c1 (some centres not stated),1.1,2.3,/,/,-2.8,/
O=C(NCc1ccccc1)C(c1ccc(-c2ccccc2)cc1)N1CCN(c2ccccc2F)CC1 (configuration not stated),-2.8,-0.9,-5.3,1.5,0.7,-7.4
CC1=CC(C)(C)N2C(=O)C3(C(C#N)=C(N)OC4=C3C(=O)CC(C)(C)C4)c3cccc1c32 (configuration not stated),12.3,1.1,3.5,4.5,20.8*,-3.0
O=C(COc1ccccc1)c1ccccc1,3.5,-0.5,-7.5,-16.4,-0.5,4.4
CCNC(=O)C1CCCN(C(=O)c2cccc(C#N)c2)CC1 (configuration not stated),1.6,1.4,-7.2,-3.8,1.7,-1.6
Cc1ccc(F)cc1C(=O)N1CCOCC1c1cc(C(=O)Nc2ccccc2)no1 (configuration not stated),-0.6,-0.6,0.5,-16.4,32.8*,-13.7
Cc1cc(-c2ccccc2)c2c(=O)[nH][nH]c2n1,-1.8,-1.9,2.7,-6.7,48.8*,1.7
CCN(CC)S(=O)(=O)c1cc(NC(=O)CNc2c(C)n(C)n(-c3ccccc3)c2=O)ccc1C,7.6,-0.3,-6.0,-2.6,4.5,-10.9
CCCOc1ccc(/C=N/Nc2ccccn2)cc1OC,1.0,-3.1,-3.9,-1.3,1.5,8.2
O=C(CCc1nc2ccccc2c(=O)[nH]1)Nc1cc(Cl)ccc1N1CCCC1,3.0,-4.5,-0.8,0.8,32.5*,4.3
Cc1cc(=O)oc2cc(NC(=O)COc3cccc(C(F)(F)F)c3)ccc12,7.1,4.3,-0.3,1.1,55.5*,0.8
Cc1c(NC(=O)/C=C/c2cccs2)c(=O)n(-c2ccccc2)n1C,-6.5,-0.5,-4.3,0.7,-2.2,0.3
N#Cc1ccc(/C=C/C(=O)c2ccc3c(c2)OCO3)cc1,-2.0,1.6,8.1,-5.9,25.6*,2.5
C[C@@H]1CN([C@@H](C)CO)S(=O)(=O)c2ccc(Br)cc2O[C@H]1CN(C)Cc1ccccn1,-0.6,1.7,-4.6,5.7,-1.9,6.1
CN(C)CCNC(=O)c1cccc2ccc(-c3ccc(-c4ccccc4)cc3)nc12,2.5,-4.5,8.8,-12.1,37.3*,6.5
CC(C)NC(=O)NC(=O)COC(=O)c1cccc(OC(F)F)c1,-5.0,1.2,1.1,6.9,-2.5,5.0
CSc1ncccc1C(=O)OCc1ccc(C#N)cc1,0.2,-2.1,1.2,11.0,0.6,-7.8
Cc1ccc2c(c1)N(CCCC(=O)NCc1cccs1)C(=O)CO2,-0.7,-2.4,/,/,-0.7,/
COC(=O)c1ccc2nc(-c3ccc(F)cc3)c(Cc3ccsc3)n2c1,6.1,4.2,2.0,9.2,23.8*,-2.5
C=CCN1C(=O)[C@H](CC(=O)NCCCC)[C@@]2(C(=O)OCC)CCCC=C12,-1.5,1.9,/,/,-2.2,/
COc1ccc(NC(=O)CCC(=O)NCc2ccco2)c([N+](=O)[O-])c1,3.4,-1.2,-5.7,0.9,-1.1,-1.6
COc1ccc(C2(CNC(=O)c3ccc(OCC(C)C)cc3)CCOCC2)cc1,-2.0,-4.7,-1.3,-7.7,1.0,7.1
N#Cc1ccccc1OCc1cn(CC(=O)c2ccc(O)cc2)nn1,13.1,2.8,0.6,5.7,22.2*,2.2
CC(C)CNC1CS(=O)(=O)CC1O (configuration not stated),-0.8,1.1,-0.3,3.0,21.9*,4.8
SMILES,MBD2 inh,LEDGF integ inh,TCR-CD3 inh,ASAP1 GAP inh,UHRF1 binding,ARFGAP1 inhibitor
Cc1cc2c(cc1C)C(=O)CCC2,1.4,2.0,-9.0,-1.5,23.9*,4.0
O=S(=O)(c1ccccc1)c1nc(-c2ccccc2Cl)oc1NCCCN1CCOCC1,3.4,-1.9,-9.3,18.9,39.6*,-7.0
COC(=O)[C@H]1C[C@@]2(c3ccccc3)c3ccccc3N[C@H]2N1,-3.5,4.7,/,/,3.8,/
Cc1ccc(C2=NN(CCC(=O)NC3CCCC3)C(=O)CC2)cc1,2.0,7.6,-2.4,5.0,22.8*,-2.3
COc1cccc(N2CCN(C(=O)CCn3nnc4ccccc43)CC2)c1,-1.8,3.6,/,/,0.8,/
COc1ccc(Cn2c(C)nc3c(c2=O)c2nc4ccccc4nc2n3Cc2ccco2)cc1,17.8*,13.5*,-1.9,-1.9,17.5,-29.5
Cc1cccc(C(=O)Nc2c(-c3ccc(C(F)(F)F)cc3)nc3ncccn23)c1,-3.0,5.3,/,/,0.9,/
O=C(Cn1cc(COc2c(Br)cc(F)cc2Br)nn1)c1ccc(O)cc1,13.0,2.7,1.8,5.7,21.3*,0.6
CC(C)OCCCn1c(=NC(=O)c2ccncc2)c(C#N)cc2c(=O)n3ccccc3nc21,-1.4,-1.6,-0.1,7.7,6.0,0.6
O=C(OCc1cccc2ccccc12)C1CC(=O)N(c2ccccc2)C1 (configuration not stated),-0.9,-1.6,6.9,-8.8,-1.2,19.2
CC(C#Cc1ccc2c(c1)COc1c3ccccc3nn1-2)OC(C)(C)C (configuration not stated),-4.6,1.1,4.9,-7.8,1.2,6.5
Cc1ccc([C@H]2N[C@]3(CCCN(Cc4ccc(C(F)(F)F)cc4)C3=O)[C@H]3C(=O)N(C)C(=O)[C@@H]23)cc1,-1.0,-0.6,4.8,5.1,-1.8,1.5
C=CCN1[C@@H](C)[C@H](c2ccccc2)Oc2cccc(N3CCCC(C)C3)c2S1(=O)=O (some centres not stated),7.5,-1.5,-2.7,7.7,22.7*,3.1
CCCCOCCCNC(=O)C[C@H]1C[C@@]2(C(=O)OC)C(=C[C@H](C(C)C)O[C@@H]2C2CC2)N(CCc2ccc(OC)c(OC)c2)C1=O,-6.7,-2.7,/,/,-1.2,/
CCc1ccc(OCCNC(=O)c2ccccc2SCc2ccccc2)cc1,-4.9,-3.4,7.3,-0.5,-2.2,11.5
CCOc1ccc(/C=C(\C(=O)O)c2ccc(S(=O)(=O)N3CCCCC3)s2)cc1OC,-0.1,-0.2,8.0,0.6,1.9,6.5
Nc1ccc2c(c1)C1(CCC2)NC(=O)NC1=O (configuration not stated),9.1,1.1,3.3,2.3,21.3*,-1.0
O=C(CCc1ccccc1)N1CCN(C(=O)CCc2ccccc2)CC1,-1.7,-3.2,-4.0,8.6,-0.7,5.7
CC1(C)OC(=O)C2=C(CC(CCc3ccccc3)OC2CCc2ccccc2)O1 (configuration not stated),-1.0,4.4,5.4,-2.0,21.0*,7.5
Cc1ccc(NC(=O)CSc2nnc(-c3n[nH]c4ccccc34)n2-c2ccccc2)c(C)c1,-1.9,4.7,-11.0,11.0,4.9,-4.2
COC(=O)[C@]12C[C@H](CC(=O)NCCCN3CCCC3=O)C(=O)N(Cc3ccc(Cl)cc3Cl)C1=C[C@H](C(C)(C)C)O[C@@H]2C,-1.1,-3.0,/,/,-1.1,/
O=Cc1ccc(N2Cc3ccccc3C2)cc1,-3.9,17.6*,-4.0,1.4,-14.2,-19.1
COc1cc(Cl)c(C)cc1NC(=O)c1ccc(S(C)(=O)=O)cc1,7.1,1.2,13.5,-5.2,23.8*,12.2
O=C(NCC1CCCO1)c1cccc(C(=O)NCC2CCCO2)c1 (configuration not stated),-1.0,-0.4,3.4,-1.5,-2.4,-0.7
